# According to ChEMBL document CHEMBL4819122, “Novel 4-(piperazin-1-yl)quinolin-2(1H)-one bearing thiazoles with antiproliferative activity through VEGFR-2-TK inhibition” (Bioorg Med Chem, 2021):
# Active and inactive are the calls of the source. The rule behind the calls is not given here.
# Experiments:
# [1] = test system: T47D; assay: Cytotoxicity against human T47D cells assessed as reduction in cell viability after 3 hrs by MTT assay
# [2] = test system: Hs-578T; assay: Cytotoxicity against human HS 578T assessed as growth inhibition at 10 uM by NCI protocol relative to control; format: functional; conditions: read-out: GI
# Outline: (§1)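 Run by NCI as a single-dose screen at 10 μM across the sixty-cell-line panel, which covers nine human tumour tissue types. The read-out is percent growth inhibition of treated cells relative to untreated cells.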
# [3] = test system: MDA-MB-435; assay: Cytotoxicity against human MDA-MB-435 assessed as growth inhibition at 10 uM by NCI protocol relative to control; format: functional, cell-based; outline: as §1
# [4] = test system: EKVX; assay: Cytotoxicity against human EKVX assessed as growth inhibition at 10 uM by NCI protocol relative to control; format: functional; conditions: read-out: GI; outline: as §1
# [5] = test system: A498; assay: Cytotoxicity against human A498 assessed as growth inhibition at 10 uM by NCI protocol relative to control; format: functional; conditions: read-out: GI; outline: as §1
# [6] = test system: T47D; assay: Cytotoxicity against human T-47D assessed as growth inhibition at 10 uM by NCI protocol relative to control; format: functional; conditions: read-out: GI
# Outline: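 Run by the NCI under its standard protocol: one dose of 10 μM against a sixty-line panel from nine human tumour tissues. Result given as percent growth inhibition of treated cells relative to untreated cells.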
smiles,measurement,setting,value
O=c1cc(N2CCNCC2)c2cc(F)ccc2[nH]1,IC50,[1],37.7 µM
same,inhibition of growth at 10 µM,[2],19.6%
same,growth inhibition (GI),[3],inactive
same,inhibition of growth at 10 µM,[4],56.2%
same,inhibition of growth at 10 µM,[5],26%
same,inhibition of growth at 10 µM,[6],10.5%
